From ChEMBL document CHEMBL3286255, “Rational design and synthesis of novel thiazolidin-4-ones as non-nucleoside HIV-1 reverse transcriptase inhibitors” (Bioorg Med Chem, 2014)

Tests used:
[1] = Selectivity index, ratio of CC50 for human TZM-bl cells to EC50 for R5 tropic Human immunodeficiency virus 1 VB59 subtype C; type: toxicity, cell-based; details: read-out: Ratio CC50/EC50
[2] = system: Human immunodeficiency virus 1; experiment: Antiviral activity against R5 tropic Human immunodeficiency virus 1 VB59 subtype C infected in human TZM-bl cells assessed as reduction in virus-induced cytopathic effect after 48 hrs by luminescence assay; type: functional, organism-based
Outline: (§1)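 TZM-bl cells (HeLa-derived; CD4, CXCR4, CCR5; LTR-driven luciferase) seeded 1×10^4/well, left overnight at 37 °C, 5% CO2, then infected with 400 TCID50 virus for 2 h. Serial compound dilutions added in duplicate, only at levels giving >50% viability. […] Mean of two independent assays; nevirapine as positive control.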

[3] = system: Human immunodeficiency virus 1; experiment: Antiviral activity against X4 tropic Human immunodeficiency virus 1 3B subtype B infected in human TZM-bl cells assessed as reduction in virus-induced cytopathic effect after 48 hrs by luminescence assay; type: functional, organism-based; outline: as §1
[4] = Cytotoxicity against human TZM-bl cells after 48 hrs by MTT assay; type: cell-based
Outline: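 TZM-bl cells seeded 1×10^4/well and left overnight at 37 °C, 5% CO2. Medium then replaced with a two-fold dilution series of compound in quadruplicate. […] Mean of three independent assays.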

[5] = Selectivity index, ratio of CC50 for human TZM-bl cells to EC50 for X4 tropic Human immunodeficiency virus 1 3B subtype B; type: toxicity, cell-based; details: read-out: Ratio CC50/EC50
[6] = system: Human immunodeficiency virus 1; experiment: Antiviral activity against X4 tropic Human immunodeficiency virus 1 UG070 subtype D infected in human TZM-bl cells assessed as reduction in virus-induced cytopathic effect after 48 hrs by luminescence assay; type: functional, organism-based; outline: as §1
[7] = system: Human immunodeficiency virus; experiment: Inhibition of HIV reverse transcriptase at 100 ug/ml after 1 hr by ELISA relative to control
Outline: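 Kit ELISA for HIV RT. Template/primer, biotin- and DIG-labelled dNTPs and RT enzyme in lysis buffer incubated 1 h at 37 °C. Product captured on streptavidin, detected with anti-DIG-peroxidase and ABTS substrate, and read at 405 nm. Percent inhibition calculated against a no-inhibitor sample.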

[8] = Selectivity index, ratio of CC50 for human TZM-bl cells to EC50 for X4 tropic Human immunodeficiency virus 1 UG070 subtype D; type: toxicity, cell-based; details: read-out: Ratio CC50/EC50
[9] = system: Human immunodeficiency virus 1; experiment: Antiviral activity against R5 tropic Human immunodeficiency virus 1 ADA5 subtype B infected in human TZM-bl cells assessed as reduction in virus-induced cytopathic effect after 48 hrs by luminescence assay; type: functional, organism-based; outline: as §1
[10] = Selectivity index, ratio of CC50 for human TZM-bl cells to EC50 for R5 tropic Human immunodeficiency virus 1 ADA5 subtype B; type: toxicity, cell-based; details: read-out: Ratio CC50/EC50
[11] = Human immunodeficiency virus 1, VB59 subtype C, TZM-bl, 48 h, read-out: EC50
[12] = Human immunodeficiency virus 1, 3B subtype B, TZM-bl, 48 h, read-out: EC50
[13] = Human immunodeficiency virus 1, UG070 subtype D, TZM-bl, 48 h, read-out: EC50
[14] = Human immunodeficiency virus 1, ADA5 subtype B, TZM-bl, 48 h, read-out: EC50

Structure (SMILES) | selectivity ratio [1] | EC50 [2, 11] [µM] | EC50 [3, 12] [µM] | CC50 at 48 h [4] [µM] | selectivity ratio [5] | EC50 [6, 13] [µM] | inhibition [7] [%] | selectivity ratio [8] | EC50 [9, 14] [µM] | selectivity ratio [10] | EC50 ([3]; tzm-bl) | EC50 ([9]; tzm-bl) | EC50 ([2]; tzm-bl) | EC50 ([6]; tzm-bl)
N#Cc1ccc(NN2C(=O)CSC2c2c(F)cccc2F)cc1 (configuration not stated) | 0.86 | 48.9 | 42.6 | 42.2 | 1 | 56.9 | 34.5 | 0.74 | 26.6 | 1.58 |  |  |  | 
O=C(NN1C(=O)CSC1c1c(F)cccc1Cl)c1ccncc1 (configuration not stated) |  |  |  | 105 |  |  | 81.7 |  |  |  | Not Active | Not Active |  | 
COc1cc(OC)nc(N2C(=O)CSC2c2c(F)cccc2Cl)n1 (configuration not stated) | 307 | 0.32 | 0.18 | 98.2 | 545 | 0.24 | 95.4 | 409 | 0.16 | 614 |  |  |  | 
Cc1cc(N2C(=O)CSC2c2ccc(C#N)cc2)nc(C)c1Br (configuration not stated) |  |  |  | 43.8 |  |  | 37.5 |  | 39.1 | 1.11 | Not Active |  |  | 
Cc1cc(N2C(=O)CSC2c2ccc(C#N)cc2)no1 (configuration not stated) | 2.04 | 68.7 | 88.7 | 140 | 1.57 |  | 27.6 |  | 81.1 | 1.72 |  |  |  | 
Cc1cccc(C)c1C1SCC(=O)N1NC(=O)c1ccncc1 (configuration not stated) |  |  | 29.4 | 43.4 | 1.47 | 38.8 | 14.2 | 1.11 | 18.9 | 2.29 |  |  | Not Active | 
O=C1CSC(c2c(Cl)cccc2Cl)N1c1ncnc2[nH]cnc12 (configuration not stated) |  |  | 11.8 | 13.1 | 1.1 |  | 50.2 |  | 11.7 | 1.11 |  |  |  | 
COc1cc(OC)nc(N2C(=O)CSC2c2ccc(C#N)cc2)n1 (configuration not stated) |  |  | 68 | 86.5 | 1.27 |  | 12.2 |  | 57 | 1.51 |  |  | Not Active | Not Active
Cc1ccnc(N2C(=O)CSC2c2ccc(C#N)cc2)n1 (configuration not stated) |  |  | 85.7 | 121 | 1.41 |  | 43.5 |  | 55 | 2.2 |  |  | Not Active | Not Active
Cc1cc(N2C(=O)CSC2c2c(Cl)cccc2[N+](=O)[O-])nc(C)c1Br (configuration not stated) |  |  |  |  |  |  | 77.8 |  |  |  |  |  |  | 
COc1cccc(OC)c1C1SCC(=O)N1c1cc(C)on1 (configuration not stated) | 6.18 | 20.2 | 11.3 | 125 | 11 | 18.4 | 62.2 | 6.77 |  |  |  | Not Active |  | 
N#Cc1ccc(C2SCC(=O)N2c2ccc(C#N)cc2)cc1 (configuration not stated) | 1.34 | 55.7 | 67.8 | 75 | 1.1 | 63.4 |  | 1.18 | 61.2 | 1.22 |  |  |  | 
Cc1cc(C)nc(N2C(=O)CSC2c2ccc(C#N)cc2)n1 (configuration not stated) |  |  | 115 | 113 | 0.97 |  | 41.5 |  | 99.3 | 1.13 |  |  | Not Active | Not Active
Cc1ccc(S(=O)(=O)NN2C(=O)CSC2c2c(Cl)cccc2Cl)cc1 (configuration not stated) |  |  | 29.4 | 75.7 | 2.57 |  | 57.9 |  | 4.55 | 16.6 |  |  | Not Active | Not Active
O=C(NN1C(=O)CSC1c1c(Cl)cccc1Cl)c1ccncc1 (configuration not stated) | 6.47 | 26.3 | 36.7 | 170 | 4.64 |  | 18.9 |  | 9.72 | 17.5 |  |  |  | Not Active
